Rows were chosen to be rich in hits. Some 3% of all compounds tested hit in one or more screens of this group.
SENP8 block-1 – SENP8 (human) protease inhibition; Q96LD8; hit rate 0.64% among 360,000; AID 602440; inhibition, % at 20 µM; recombinant SENP8, Nedd8 substrate fluorescence; in the data active = inhibition mostly above about 40%, no sharp cut-off; inactive = mostly below about 27%
SENP8 block-2 – inhibitors of human SENP8 protease | Q96LD8 | purified SENP8, Z-RLRGG-aminoluciferin cleavage, luminescence | inhibition, % at 10 µM | hit rate 1.2% among 330,000 | AID 2540; in the data active = inhibition above about 50%
SENP6 block – blocks the human protease SENP6 | Q9GZR1 | Recombinant SENP6 catalytic domain, aminoluciferin luminescence | inhibition, % at 10 µM | hit rate 1.8% among 330,000 | AID 2599;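 active = inhibition above about 50% at the single tested dose, limit read from the data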;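 also: plate controls were DMSO wells with enzyme for no effect and DMSO wells lacking enzyme for full effect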
Apaf1 inhib – human Apaf-1 inhibition; O14727; reconstituted apoptosome caspase-3 activity, DEVD-Rh110 fluorescence; inhibition, % at 20 µM; hit rate 0.71% among 330,000; AID 489030; active = inhibition of at least 40% at 20 µM;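 also: plate controls were DMSO wells for no effect and DEVD-CHO caspase inhibitor wells for full effect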
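Material: reconstituted apoptosome with Apaf-1, cytochrome c, caspase-9, procaspase-3, dATP / Buffer or medium: pH 7.5 Hepes buffer with CHAPS, BSA, DTT / Also added: cytochrome c with DEVD-Rh110 / Schedule: compound with Apaf-1, dATP, procaspase-3 30 min, then 50 min reaction, room temperature / Technique: rhodamine 110 fluorescence at Ex 480/Em 540 nm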
UBC13 inh – human UBC13 polyubiquitination inhibition; P61088; UBC13 polyubiquitin chain formation, TR-FRET; inhibition, % at 20 µM; hit rate 0.47% among 330,000; AID 485273; in the data active = inhibition above about 45%, passing the limit was not always enough
SENP7 inh – SENP7 protease inhibition. Q9BQF6. recombinant SENP7, Z-RLRGG-aminoluciferin luminescence, 40 min. inhibition, % at 5 µM. hit rate 1.5% among 330,000. AID 434973;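 active = inhibition above about 50% at the single test dose, limit read from the data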;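 also: plate controls were DMSO with enzyme for no effect and no enzyme buffer wells for full effect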
SENP8 conf – confirmation of human SENP8 protease inhibitors; shares compounds with SENP7 inh; Recombinant SENP8, Z-RLRGG-aminoluciferin luminescence, 60 min; inhibition, % at 12.5 µM; hit rate 40% among 6,200;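 active = mean inhibition across replicates above about 50%, limit read from the data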
SENP6 confirm – human SENP6 inhibition, confirmed | hit rate 58% among 6,200 | AID 488915 | shares compounds with SENP7 inh | recombinant SENP6, Z-RLRGG-aminoluciferin luminescence | inhibition, % at 12.5 µM
SENP7 conf – confirmation of human SENP7 protease inhibitors; shares compounds with SENP7 inh; recombinant SENP7, Z-RLRGG-aminoluciferin luminescence, 40 min; AID 488917; inhibition, % at 12.5 µM; hit rate 69% among 6,200
Casp3 SENP sel – inhibits human caspase-3 in SENP selectivity test; shares compounds with SENP7 inh; purified caspase-3, Z-DEVD-aminoluciferin luminescence, 60 min; inhibition, % at 12.5 µM; hit rate 60% among 6,200; AID 488918;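 active = mean inhibition above about 50%, limit read from the data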;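 also: plate controls were enzyme with DMSO for no effect and wells without caspase-3 for full effect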
Luc interf – luminescence interference (SENP counter-screen); shares compounds with SENP7 inh; Pre-incubated SENP8/Z-RLRGG-aminoluciferin, luciferase luminescence interference; inhibition, % at 12.5 µM; hit rate 39% among 6,200; AID 488919;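 active = mean inhibition above about 50% when retested at one dose, limit read from the data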;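 also: plate controls were DMSO wells with completed reaction for no effect and substrate without enzyme for full effect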
Starred values were filed as active, the others as inactive.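 The calls were made as follows, unless noted: active = mean inhibition above about 50% in the one-dose retest (limit read from the data); inactive = the rest.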

How did Cn1c(CSc2nc3ccccc3s2)nnc1SCC(=O)NCCN1CCOCC1 do in these assays?
SENP8 block-1: 10; SENP8 block-2: -3; SENP6 block: 3; Apaf1 inhib: 1; UBC13 inh: -4; SENP7 inh: 76*; SENP8 conf: 10; SENP6 confirm: 8; SENP7 conf: 5; Casp3 SENP sel: 1; Luc interf: 4

Results for O=C(Oc1ccccc1)c1ccc(COC(=O)c2cnccn2)cc1 ?
SENP8 block-1: 16; SENP8 block-2: 76*; SENP6 block: 94*; Apaf1 inhib: 9; UBC13 inh: 2; SENP7 inh: 89*; SENP8 conf: -22; SENP6 confirm: 80*; SENP7 conf: 97*; Casp3 SENP sel: 87*; Luc interf: 85*

How did CCOC(=O)[C@]12CCCC=C1N(CCc1ccc(OC)c(OC)c1)C(=O)[C@H](CC(=O)NCCc1ccccc1OC)C2 do in these assays?
SENP8 block-1: 12

What do the screens show for `O=C(Nc1ccc(-c2nc3cccnc3s2)cc1)C1CCCO1` (stereo not given)?
SENP8 block-1: -384; SENP8 block-2: 90*; SENP6 block: 93*; Apaf1 inhib: 0; UBC13 inh: 8; SENP7 inh: 94*; SENP8 conf: 95*; SENP6 confirm: 95*; SENP7 conf: 101*; Casp3 SENP sel: 97*; Luc interf: 79*

Results for COCn1c(-c2ccc(OC)cc2)nc2ccccc21 ?
SENP8 block-1: -15; SENP8 block-2: 26; SENP6 block: 59*; Apaf1 inhib: 9; UBC13 inh: -6; SENP7 inh: 53*; SENP8 conf: 55*; SENP6 confirm: 53*; SENP7 conf: 86*; Casp3 SENP sel: 81*; Luc interf: 63*

What do the screens show for `Clc1c(-c2ccccc2)nnn1-c1ccccc1`?
SENP8 block-1: 16; SENP8 block-2: 76*; SENP6 block: 91*; Apaf1 inhib: 2; UBC13 inh: -10; SENP7 inh: 77*; SENP8 conf: 74*; SENP6 confirm: 81*; SENP7 conf: 96*; Casp3 SENP sel: 75*; Luc interf: 76*

How did CCOC(=O)CSc1nc2nc(Cl)c(Cl)nc2[nH]1 do in these assays?
SENP8 block-1: -473

What do the screens show for `COc1cccc2cc(-c3nc(-c4cccs4)cs3)c(=O)oc12`?
SENP8 block-1: -318; SENP8 block-2: -10; SENP6 block: -13; Apaf1 inhib: 12; UBC13 inh: 24; SENP7 inh: -4

How did O=C1C=C(c2ccccc2Oc2ccccc2)C[C@@H](c2ccc(F)cc2)C1 do in these assays?
SENP8 block-1: 12

What do the screens show for `CC(C)(C)NC(=O)C(c1ccccc1F)n1c(=O)c(-c2ccccc2)nc2ccccc21` (stereo not given)?
SENP8 block-1: -411

How did CCC(=O)Nc1ccc(Br)cn1 do in these assays?
SENP8 block-1: 5; SENP8 block-2: 0; SENP6 block: 1; Apaf1 inhib: 1; UBC13 inh: 1; SENP7 inh: 8

Results for O=C(NCCCN1CCN(c2ccccc2F)CC1)Nc1ccc(F)cc1 ?
SENP8 block-1: 8; SENP8 block-2: -4; SENP6 block: -6; Apaf1 inhib: 8; UBC13 inh: 10; SENP7 inh: -4

What do the screens show for `CSc1ccccc1NC(=O)Nc1ccccc1`?
SENP8 block-1: 12; SENP8 block-2: 66*; SENP6 block: 90*; Apaf1 inhib: -7; UBC13 inh: 5; SENP7 inh: 81*; SENP8 conf: 5; SENP6 confirm: 82*; SENP7 conf: 43; Casp3 SENP sel: 83*; Luc interf: 83*

What do the screens show for `C#Cc1cccc(NC(=O)c2ccc3c(c2)C(=O)N(Cc2cccnc2)C3=O)c1`?
SENP8 block-1: 16; SENP8 block-2: 47; SENP6 block: 60*; Apaf1 inhib: 6; UBC13 inh: -2; SENP7 inh: 75*; SENP8 conf: 6; SENP6 confirm: 46; SENP7 conf: 88*; Casp3 SENP sel: 54*; Luc interf: 56*

How did CC(/C=N/N1CCN(c2ccccc2)CC1)=C\c1ccccc1 do in these assays?
SENP8 block-1: 14; SENP8 block-2: 11; SENP6 block: 0; Apaf1 inhib: -11; UBC13 inh: 4; SENP7 inh: 75*; SENP8 conf: -10; SENP6 confirm: -6; SENP7 conf: -9; Casp3 SENP sel: 25; Luc interf: -3

Results for CC(C)N1C(=O)S/C(=C\c2ccc(-c3ccc(Cl)c(C(=O)O)c3)o2)C1=O ?
SENP8 block-1: -191; SENP8 block-2: 86*; SENP6 block: 91*; Apaf1 inhib: 3; UBC13 inh: 1; SENP7 inh: 77*; SENP8 conf: 94*; SENP6 confirm: 94*; SENP7 conf: 99*; Casp3 SENP sel: 38; Luc interf: 90*

Results for Oc1c(Br)cc(C2N=C(c3ccccc3)NO2)cc1Br (stereo not given) ?
SENP8 block-1: -26; SENP8 block-2: 81*; SENP6 block: 98*; Apaf1 inhib: -6; UBC13 inh: -2; SENP7 inh: 9; SENP8 conf: -21; SENP6 confirm: 88*; SENP7 conf: 96*; Casp3 SENP sel: 79*; Luc interf: 91*

Results for CCOC(=O)C1(C)CCN1C(=O)c1ccc(F)c(Cl)c1 (stereo not given) ?
SENP8 block-1: 10

How did O=C(COc1ccc(F)cc1)c1ccc2c(c1)CCCC2 do in these assays?
SENP8 block-1: 10; SENP8 block-2: 5; SENP6 block: 18; Apaf1 inhib: 13; UBC13 inh: -1; SENP7 inh: 9

Results for O=C(Nc1cccc(O)c1)c1c(O)c2ccccc2[nH]c1=O ?
SENP8 block-1: -26; SENP8 block-2: 62*; SENP6 block: 48; Apaf1 inhib: -16; UBC13 inh: 19; SENP7 inh: 86*; SENP8 conf: 7; SENP6 confirm: 50*; SENP7 conf: 78*; Casp3 SENP sel: 57*; Luc interf: 44

How did Cc1nc2c(OCc3ccc(Cl)cc3)cccn2c1N(C)C(=O)CCC1CCCC1 do in these assays?
SENP8 block-1: 0

Results for Cn1c(SCCC#N)nnc1-c1ccc(F)cc1 ?
SENP8 block-1: 14; SENP8 block-2: -2; SENP6 block: 0; Apaf1 inhib: -13; UBC13 inh: 7; SENP7 inh: 9
